Results on 3 substances are retold here after article PMC6076386 (Biochemistry, 2017).

The test system of test [1] is thrombin ABE I region 65–84. As to conditions: cited from earlier work.
A further test has as its system thrombin ABE I. As to conditions: cited from earlier work.
Test [2] addresses Wild Type PPACK-IIa (human plasma thrombin), ABE I (Homo sapiens, UniProt P00734). In words: 2D 1H-15N HSQC NMR titration, wild-type PPACK-thrombin. The format is binding. As to conditions: native PAR3 sequence, 15N-D54 and 15N-F47, PPACK-IIa; pH 6.5, 25 °C. The essentials:
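Human plasma thrombin blocked with PPACK (4:1 inhibitor:enzyme, 37 °C, 30 min), buffer-exchanged into 25 mM H₃PO₄, 150 mM NaCl, 0.2 mM EDTA, 10% D₂O, pH 6.5, 25 °C. ¹⁵N-labeled PAR3(44–56) held at 50 μM while thrombin (starting 210 μM) was serially diluted, spanning 4:1 to 0.1:1 ratios. Chemical-shift changes were fitted with a ligand-normalized quadratic for K_D. At least triplicate; Monte-Carlo errors assumed 10% dilution error.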

Another test deals with PAR3 (Homo sapiens) (UniProt O00254). In words: fluorescence titration. As to conditions: cited from earlier work.

Entries after “also recorded” stand apart in the source; their conditions may differ.

On to “PAR3 (^44Q N T ^15F E E F P L S ^15D I E[56]) [PAR3 (44–56)]”, for which the HDX-MS binding region entry in test [1] is “both bind to the thrombin ABE I region 65–84”. The “binding by X-ray crystallography” value in the test on thrombin ABE I was “confirmed to bind in a specific manner to thrombin ABE I”. The “binding affinity by 15N-HSQC NMR titration” value in test [2] is on record as “binding affinities could not be determined; also recorded: bound too tightly to thrombin”.

In the case of hirudin [reference compound], the HDX-MS binding region entry in test [1] is recorded as “both bind to the thrombin ABE I region 65–84”.

For Thrombin (from UniProt P00734), the Kd with PAR3 (Homo sapiens) was 2000 nM.
